Source: ChEMBL document CHEMBL4304834, “3-Amino-chromanes and Tetrahydroquinolines as Selective 5-HT2B, 5-HT7, or σ1 Receptor Ligands” (ACS Med Chem Lett, 2019)

Tests used:
[1] = molecular target: Beta-1 adrenergic receptor (Homo sapiens, UniProt P08588); test: Displacement of [125I]-pindolol from human recombinant adrenergic Beta1 receptor expressed in Flp-In CHO cells after 90 mins by microbeta scintillation counting method; format: cell-based
How it was run: (§1)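 Radioligand binding run by the NIMH Psychoactive Drug Screening Program. […] Otherwise Ki comes from sigmoidal curve fits of triplicate measurements in a single experiment, or is averaged over repeated experiments each run in triplicate.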

[2] = molecular target: T1, Delta-type opioid receptor (Homo sapiens, UniProt P41143); test: Displacement of [3H]-DADLE from human recombinant DOR receptor expressed in stable HEK cells after 90 mins by microbeta scintillation counting method; format: cell-based; how it was run: as §1
[3] = molecular target: Histamine H3 receptor (Homo sapiens, UniProt Q9Y5N1); test: Displacement of [3H]-alpha-methylhistamine from human recombinant histamine H3 receptor expressed in Flp-In HEK cells after 90 mins by microbeta scintillation counting method; format: cell-based
How it was run: (§2)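 Radioligand binding was run by the NIMH Psychoactive Drug Screening Program. Compounds were first screened at 10 μM. Those giving ≥50% binding were taken to full competition curves. Ki is reported as pKi from a sigmoidal curve fit of triplicate measurements in a single experiment; the error is the curve-fit error.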

[4] = molecular target: T2, 5-hydroxytryptamine receptor 1A (Homo sapiens, UniProt P08908); test: Displacement of [3H]-Way100635 from human recombinant 5-HT1A expressed in stable CHO cells after 90 mins by microbeta scintillation counting method; format: cell-based
T2 sequence (P08908 whole entry): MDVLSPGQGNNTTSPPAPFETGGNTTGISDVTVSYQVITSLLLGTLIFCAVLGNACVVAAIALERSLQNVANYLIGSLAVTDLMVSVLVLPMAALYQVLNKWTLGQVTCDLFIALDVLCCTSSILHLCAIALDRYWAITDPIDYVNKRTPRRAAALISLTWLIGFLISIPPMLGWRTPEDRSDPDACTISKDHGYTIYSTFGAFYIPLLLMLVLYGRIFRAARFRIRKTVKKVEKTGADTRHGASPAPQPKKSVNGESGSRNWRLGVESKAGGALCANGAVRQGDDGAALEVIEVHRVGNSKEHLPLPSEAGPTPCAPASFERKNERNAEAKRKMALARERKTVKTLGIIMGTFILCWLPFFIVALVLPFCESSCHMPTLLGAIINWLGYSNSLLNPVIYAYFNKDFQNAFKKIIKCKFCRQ
How it was run: (§3)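 Run by NIMH Psychoactive Drug Screening Program. Otherwise, competition binding curves are generated and pKi is taken from a sigmoidal curve fit. Data are either triplicate measurements within one experiment, with the error from the fit, or the mean of repeated experiments, each run in triplicate.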

[5] = molecular target: T3, Alpha-1D adrenergic receptor (Homo sapiens, UniProt P25100); test: Displacement of [3H]-Prazosin from human recombinant adrenergic Alpha1D receptor expressed in cells after 90 mins by microbeta scintillation counting method; format: cell-based; how it was run: as §2
T3 sequence (P25100 whole entry): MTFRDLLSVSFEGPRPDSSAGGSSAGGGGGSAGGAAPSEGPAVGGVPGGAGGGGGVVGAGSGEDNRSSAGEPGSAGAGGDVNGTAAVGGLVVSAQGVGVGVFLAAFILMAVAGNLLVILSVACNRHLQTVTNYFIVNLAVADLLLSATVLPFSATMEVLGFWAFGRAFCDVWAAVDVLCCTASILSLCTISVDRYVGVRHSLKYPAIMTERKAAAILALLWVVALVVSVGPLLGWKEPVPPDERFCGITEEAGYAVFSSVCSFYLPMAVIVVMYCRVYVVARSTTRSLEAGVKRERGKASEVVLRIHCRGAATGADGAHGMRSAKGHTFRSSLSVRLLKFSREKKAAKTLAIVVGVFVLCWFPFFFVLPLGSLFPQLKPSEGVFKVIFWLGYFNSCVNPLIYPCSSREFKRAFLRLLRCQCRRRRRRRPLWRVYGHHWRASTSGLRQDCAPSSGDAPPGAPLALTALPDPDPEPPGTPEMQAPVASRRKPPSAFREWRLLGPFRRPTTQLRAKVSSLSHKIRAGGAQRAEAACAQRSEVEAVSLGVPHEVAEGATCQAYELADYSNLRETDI

[6] = molecular target: T4, Sigma intracellular receptor 2 (Homo sapiens, UniProt Q5BJF2); test: Displacement of […] from human recombinant sigma2 receptor expressed in HEKT cells after 90 mins by microbeta scintillation counting method; format: cell-based; how it was run: as §3
[7] = molecular target: T5, Alpha-2A adrenergic receptor (Homo sapiens, UniProt P08913); test: Displacement of [3H]-Rauwolscine from human recombinant adrenergic Alpha2A receptor expressed in stable MDCK cells after 90 mins by microbeta scintillation counting method; format: cell-based; how it was run: as §2
T5 sequence (P08913 whole entry): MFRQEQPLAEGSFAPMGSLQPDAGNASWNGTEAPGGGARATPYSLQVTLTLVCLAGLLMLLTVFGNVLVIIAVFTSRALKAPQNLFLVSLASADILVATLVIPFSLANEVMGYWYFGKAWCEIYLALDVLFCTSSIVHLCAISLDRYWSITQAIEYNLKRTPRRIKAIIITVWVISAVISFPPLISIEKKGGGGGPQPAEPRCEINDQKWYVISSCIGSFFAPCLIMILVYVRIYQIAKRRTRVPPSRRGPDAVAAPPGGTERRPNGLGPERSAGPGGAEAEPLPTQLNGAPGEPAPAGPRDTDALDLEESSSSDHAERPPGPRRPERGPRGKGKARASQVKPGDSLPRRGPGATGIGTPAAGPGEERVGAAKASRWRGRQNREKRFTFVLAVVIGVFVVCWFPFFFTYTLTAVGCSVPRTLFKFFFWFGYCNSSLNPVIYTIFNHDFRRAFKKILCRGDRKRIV

[8] = molecular target: Kappa-type opioid receptor (Homo sapiens, UniProt P41145); test: Displacement of [3H]-U69593 from human recombinant KOR receptor expressed in stable HEK cells after 90 mins by microbeta scintillation counting method; format: cell-based; how it was run: as §2
[9] = molecular target: T4, Sigma intracellular receptor 2; test: Displacement of […] from human recombinant sigma2 receptor expressed in HEKT cells at 10 uM after 90 mins by microbeta scintillation counting method relative to control; format: cell-based; how it was run: as §1
[10] = molecular target: D(2) dopamine receptor (Homo sapiens, UniProt P14416); test: Displacement of [3H]-N-methylspiperone from human recombinant dopamine D2 receptor expressed in stable fibroblast cells at 10 uM after 90 mins by microbeta scintillation counting method relative to control; format: cell-based; how it was run: as §1
[11] = molecular target: GABA-A receptor; anion channel; test: Displacement of [3H]-Muscimol from GABAA receptor in rat brain incubated for 90 mins by microbeta scintillation counting method; format: tissue-based
How it was run: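 Radioligand binding run by the NIMH Psychoactive Drug Screening Program. Otherwise Ki comes from sigmoidal curve fits of triplicate measurements in a single experiment, or is averaged over repeated experiments each run in triplicate.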

[12] = molecular target: T1, Delta-type opioid receptor; test: Displacement of [3H]-DADLE from human recombinant DOR receptor expressed in stable HEK cells at 10 uM after 90 mins by microbeta scintillation counting method relative to control; format: cell-based; how it was run: as §1

T4 sequence (Q5BJF2 whole entry): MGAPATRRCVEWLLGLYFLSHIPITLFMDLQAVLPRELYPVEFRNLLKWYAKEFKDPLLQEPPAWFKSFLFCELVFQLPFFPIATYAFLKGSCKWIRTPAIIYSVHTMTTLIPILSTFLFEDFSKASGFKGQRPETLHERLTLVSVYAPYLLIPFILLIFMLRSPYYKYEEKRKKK
T1 sequence (P41143 whole entry): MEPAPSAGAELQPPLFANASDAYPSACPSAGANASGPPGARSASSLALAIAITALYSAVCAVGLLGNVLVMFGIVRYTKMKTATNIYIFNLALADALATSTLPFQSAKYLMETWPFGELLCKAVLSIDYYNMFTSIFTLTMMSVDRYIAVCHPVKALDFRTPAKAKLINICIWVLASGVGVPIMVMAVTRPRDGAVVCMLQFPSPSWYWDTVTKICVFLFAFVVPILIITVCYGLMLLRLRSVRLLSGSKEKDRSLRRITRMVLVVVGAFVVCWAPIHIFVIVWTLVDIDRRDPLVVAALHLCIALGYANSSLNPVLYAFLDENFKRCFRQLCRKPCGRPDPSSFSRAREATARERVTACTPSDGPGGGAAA
Chain of D(2) dopamine receptor (P14416 whole entry): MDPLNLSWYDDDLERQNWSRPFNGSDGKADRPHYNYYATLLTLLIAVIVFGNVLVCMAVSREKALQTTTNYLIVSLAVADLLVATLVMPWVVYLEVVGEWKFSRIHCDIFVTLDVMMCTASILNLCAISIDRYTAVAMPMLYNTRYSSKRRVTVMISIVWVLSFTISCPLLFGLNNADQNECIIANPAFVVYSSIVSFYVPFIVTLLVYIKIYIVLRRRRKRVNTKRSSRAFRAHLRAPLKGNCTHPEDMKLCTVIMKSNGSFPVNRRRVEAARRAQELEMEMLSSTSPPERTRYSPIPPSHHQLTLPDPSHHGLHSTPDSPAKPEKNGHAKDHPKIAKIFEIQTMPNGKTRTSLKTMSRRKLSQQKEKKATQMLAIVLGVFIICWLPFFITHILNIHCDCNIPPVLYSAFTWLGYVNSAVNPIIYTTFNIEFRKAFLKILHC
Chain of Beta-1 adrenergic receptor (P08588 whole entry): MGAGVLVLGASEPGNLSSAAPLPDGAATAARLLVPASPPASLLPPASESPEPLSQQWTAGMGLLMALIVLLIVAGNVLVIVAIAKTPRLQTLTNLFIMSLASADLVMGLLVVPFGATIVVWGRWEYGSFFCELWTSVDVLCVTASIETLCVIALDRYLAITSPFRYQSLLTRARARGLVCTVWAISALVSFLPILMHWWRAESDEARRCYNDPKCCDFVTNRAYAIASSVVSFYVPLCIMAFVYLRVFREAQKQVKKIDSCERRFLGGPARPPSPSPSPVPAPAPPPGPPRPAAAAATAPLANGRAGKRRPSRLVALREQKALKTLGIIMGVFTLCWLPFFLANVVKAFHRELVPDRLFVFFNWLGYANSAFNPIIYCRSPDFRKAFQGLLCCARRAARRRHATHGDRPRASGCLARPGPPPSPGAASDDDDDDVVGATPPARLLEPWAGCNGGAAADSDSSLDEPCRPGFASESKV
Chain of Kappa-type opioid receptor (P41145 whole entry): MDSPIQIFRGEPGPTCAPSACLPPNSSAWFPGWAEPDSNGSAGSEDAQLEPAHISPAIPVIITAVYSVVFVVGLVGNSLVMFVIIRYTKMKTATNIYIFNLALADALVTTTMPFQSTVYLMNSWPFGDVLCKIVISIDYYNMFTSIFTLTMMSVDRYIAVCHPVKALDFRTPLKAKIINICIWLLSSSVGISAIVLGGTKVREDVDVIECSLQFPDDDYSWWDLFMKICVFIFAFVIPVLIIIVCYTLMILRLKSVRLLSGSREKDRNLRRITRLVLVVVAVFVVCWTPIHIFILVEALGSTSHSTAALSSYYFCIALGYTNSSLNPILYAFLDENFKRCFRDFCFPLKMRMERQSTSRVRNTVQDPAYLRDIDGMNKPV
Chain of Histamine H3 receptor (Q9Y5N1 whole entry): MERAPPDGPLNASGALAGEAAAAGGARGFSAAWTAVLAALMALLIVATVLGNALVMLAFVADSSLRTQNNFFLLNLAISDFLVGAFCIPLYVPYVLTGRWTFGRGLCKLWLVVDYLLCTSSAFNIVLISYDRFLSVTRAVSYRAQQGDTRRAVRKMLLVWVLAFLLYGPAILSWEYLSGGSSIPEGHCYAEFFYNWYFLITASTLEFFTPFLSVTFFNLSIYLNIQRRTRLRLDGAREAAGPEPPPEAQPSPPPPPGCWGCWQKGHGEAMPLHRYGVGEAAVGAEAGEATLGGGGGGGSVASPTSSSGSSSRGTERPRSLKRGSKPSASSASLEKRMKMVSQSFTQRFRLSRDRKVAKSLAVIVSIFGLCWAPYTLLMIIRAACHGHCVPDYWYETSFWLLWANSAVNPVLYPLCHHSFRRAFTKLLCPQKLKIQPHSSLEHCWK

Compound	Ki [1] [µM]	Ki [2] [µM]	Ki [3] [µM]	Ki ([4]; read-out: Ki) [µM]	Ki [5] [µM]	Ki [6] [µM]	Ki [7] [µM]	Ki [8] [µM]	Ki ([4]; cho, read-out: Ki) [µM]	Ki ([4]; read-out: pKi (converted)) [µM]	inhibition [9] [%]	inhibition [10] [%]	pKi [11]	inhibition [12] [%]
CC[C@H]1c2ccccc2N(c2ccccc2)C[C@@]1(C)N (racemic)	> 10	> 10	3.98	0.074	> 10	0.631	0.398	> 10	–	–	–	–	–	–
C[C@@]12CN(c3ccccc3)c3ccccc3[C@@H]1CCN2 (racemic)	3.16	> 10	–	–	1	1	–	> 10	> 10	> 10	–	–	–	–
CC[C@H]1c2cc(C)ccc2OC[C@@]1(C)N (racemic)	> 10	> 10	> 10	–	> 10	> 10	> 10	> 10	–	2	< 50	< 50	< 5	< 50
COc1cc(OC)c2c(c1)OC[C@@]1(C)NCC[C@@H]21 (racemic)	1	> 10	–	–	> 10	> 10	–	> 10	–	1	< 50	< 50	< 5	< 50
CC[C@H]1c2cc(OC)ccc2CC[C@@]1(C)N (racemic)	> 10	> 10	> 10	–	> 10	> 10	6.31	0.316	–	0.631	< 50	< 50	< 5	< 50
